Shown are actives, neighbours in structure and some others; about 1.8% of the full set was active somewhere.
Rin1-Abl PPI inh: human Rin1-Abl interaction inhibition | P00519+Q13671 | AID 588664 | inhibition, % at 7.35 µM | 360,000 compounds, 0.4% hits | TR-FRET Rin1/Abl binding, biochemical; in the data active means inhibition above about 5%, passing the limit was not always enough
NR1D1 modulator: modulators of human Rev-erb alpha DNA binding | P20393 | Rev-erbα–FITC-DNA binding, fluorescence polarization, 90 min | activity, % at 10 µM | 370,000 compounds, 0.79% hits | AID 1259318;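 active means activity above about 14%, limit read from the data; passing the limit was not always enough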;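 further: 0% = DMSO wells with 35 nM protein and 100% = DMSO wells with 750 nM protein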
PG9 binder: binds the HIV-1 gp120 antibody PG9; 360,000 compounds, 0.43% hits; TR-FRET gp120-PG9 antibody binding; inhibition, % at 6.7 µM; AID 624416; in the data active means inhibition above about 8.5%
Tb MetRS inh: Trypanosoma brucei MetRS inhibition | purified T. brucei MetRS, ATP depletion, Kinase-Glo luminescence | inhibition, % at 11.9 µM | 360,000 compounds, 0.4% hits | AID 624268;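 active means inhibition above a per-plate cutoff of the control wells' mean inhibition plus 3 SD, cut at about 5.5% in these data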;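 further: 0% = DMSO wells median and 100% = median of wells with control inhibitor compound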
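technique = Kinase-Glo luminescence, ATP depletion format | system = purified MetRS (methionyl-tRNA synthetase) enzyme from Trypanosoma brucei | timing = 15 min preincubation, 2 h reaction, all 25 °C | evaluation = percent inhibition versus plate control medians | dosing = single dose, 11.9 µM final nominal, 0.9% final DMSO | also added = substrates ATP, L-methionine and bulk Escherichia coli tRNA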
Rin1-Abl confirm: Rin1-Abl interaction inhibition confirmation. shares compounds with Rin1-Abl PPI inh. TR-FRET Rin1-Abl binding, purified proteins. inhibition, % at 7.35 µM. 1,300 compounds, 49% hits
GFP quench: GFP fluorescence interference artifact; shares compounds with Rin1-Abl PPI inh; inhibitors/quenchers counterscreen; inhibition, % at 6.75 µM; 1,300 compounds, 8.5% hits;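 further: ABL1-eGFP fusion protein alone without its partner RIN1-SBP; 0% = protein with vehicle and 100% = wells lacking protein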
GFP quench DR: quenches GFP in dose response, Rin1-Abl counter-screen. shares compounds with Rin1-Abl PPI inh. GFP fluorescence interference/quenching counterscreen. IC50, µM. 230 tested, under 10 active. AID 602182; call rule not given here;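 further: ABL1-eGFP fusion protein alone without its RIN1 binding partner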
Starred values were filed as active, the others as inactive; . = no result shown. Unless noted, no stated cut-off is given here; in the data, active means inhibition above about 6.5%; inactive means the rest.

SMILES	Rin1-Abl PPI inh	NR1D1 modulator	PG9 binder	Tb MetRS inh	Rin1-Abl confirm	GFP quench	others
COC(=O)[C@H](C)NC(=O)[C@@H]1CC=C[C@@H]2CCN(CCc3ccccc3)C(=O)[C@@H]21	.	-3	.	.	.	.
C[C@@H]1CCCCO[C@@H](CN(C)S(=O)(=O)c2cccs2)[C@@H](C)CN([C@H](C)CO)C(=O)c2cc(NS(=O)(=O)c3ccccc3)ccc2O1	69*	0	1	0	67*	-1	GFP quench DR=>68
CCOC(=O)CCCCCC(=O)Nc1ccc2c(c1)C(=O)N([C@H](C)CO)C[C@@H](C)[C@H](CN(C)Cc1ccc3c(c1)OCO3)O2	5	-3	0	0	.	.
CCOC(=O)CCCCCC(=O)Nc1ccc2c(c1)CC(=O)N([C@H](C)CO)C[C@@H](C)[C@H](CN(C)Cc1ccc3c(c1)OCO3)O2	16*	-7	-4	0	18*	-1	GFP quench DR=>68
Nc1ccn([C@@H]2O[C@H](C(=O)N[C@H](Cc3ccccc3)C(=O)N3CCN(CCO)CC3)[C@@H](O)[C@H]2O)c(=O)n1	.	-6	-2	.	.	.
O=C(Cn1c2ccccc2c2nc3n(c(=O)c21)CCS3)Nc1ccccc1	-4	6	1	0	.	.
O=C(N[C@H](Cc1ccccc1)C(=O)NCc1ccc(OC(F)(F)F)cc1)[C@H]1O[C@@H](n2ccc(=O)[nH]c2=O)[C@H](O)[C@@H]1O	.	-6	0	.	.	.
Cc1[nH][nH]c(=O)c1C(c1ccc(-c2cccc(C(=O)O)c2)o1)c1c(C)[nH][nH]c1=O	8	8	-4	-1	.	.
Cc1ccc(C(=O)NC(C)c2ccc(-n3ccnc3)cc2)cc1S(=O)(=O)N1CCOCC1 (configuration not stated)	11*	1	2	0	16*	0
CCOC(=O)CCCCCC(=O)Nc1ccc2c(c1)C(=O)N([C@H](C)CO)C[C@H](C)[C@@H](CN(C)C(=O)Nc1ccc(OC)cc1)O2	16*	.	.	0	13*	0
Cc1ccc2cc(C#N)c(SCC(=O)NCC3CCCO3)nc2c1 (configuration not stated)	-3	11	-1	1	.	.
C[C@@H]1CN([C@@H](C)CO)C(=O)c2cc(NC(=O)CCC(F)(F)F)ccc2O[C@H]1CN(C)S(=O)(=O)c1ccc(Cl)cc1	3	1	-1	0	.	.
CCOc1ccc(C(=O)Nc2ccc(NC(=O)c3ccco3)c(Cl)c2)cc1Cl	-3	22	4	1	.	.
CCSc1nc(-c2ccccc2)cc(=O)[nH]1	5	-1	-1	0	.	.
CCOc1ccc(CCNC(=O)CN2C(=O)c3cccnc3Oc3ccc(C)cc32)cc1OCC	36*	-1	1	0	41*	0	GFP quench DR=>67
CCCN(CC(=O)Nc1ccccc1OC)C(=O)CN1C(=O)NC(C)(C)C1=O	3	4	2	0	.	.
COCCn1c(C)cc(C(=O)CSc2nnc(-c3cccnc3)n2-c2ccccc2F)c1C	10*	-4	0	2	1	-1
COc1ccc(S(=O)(=O)N(C)C[C@H]2Oc3ccc(NC(=O)CCC(F)(F)F)cc3C(=O)N([C@H](C)CO)C[C@@H]2C)cc1	16*	-3	-2	-1	15*	-1
O=C(CCC1CCCN(C(=O)C2(c3ccccc3)CC2)C1)N1CCN(c2ccccn2)CC1 (configuration not stated)	10.0*	-1	-5	-1	4	0
CCCCC(=O)Nc1nn(C)c2nc3c(C)cccc3cc12	-1	-2	0	0	.	.
CCCOC(=O)c1ccc(NC(=O)CCC(=O)OCC)cc1	10*	1	-3	0	14*	2
CC1(Cc2ccc(OC(F)(F)F)cc2)C(=O)Nc2ccc(OC(F)(F)F)cc21 (configuration not stated)	7.4*	9	0	0	-2	-1
CC(C)OC(=O)c1ccc(NC(=O)c2cccc(-n3cnnn3)c2)cc1	-2	0	-1	0	.	.
O=C(/C=C/c1ccccc1)NCCS(=O)(=O)N1CCN(c2ccccc2F)CC1	2	-6	-1	0	.	.
C[C@@H]1CCCCO[C@H](CN(C)S(=O)(=O)c2cccs2)[C@@H](C)CN([C@H](C)CO)C(=O)c2cc(NC(=O)C3CCCCC3)ccc2O1	2	2	-1	0	.	.
SMILES	Rin1-Abl PPI inh	NR1D1 modulator	PG9 binder	Tb MetRS inh	Rin1-Abl confirm	GFP quench	others
Cc1cccc(C(=O)N2CCCC(CCC(=O)N3CCN(c4ccccn4)CC3)C2)c1C (configuration not stated)	12*	0	0	0	4	0
C=CCn1c(SCC(=O)N2CCOCC2)nnc1C(C)NC(=O)c1ccccc1 (configuration not stated)	7.2*	6	-1	0	-1	0
C[C@H](CO)N1C[C@H](C)[C@@H](CN(C)S(=O)(=O)c2ccc(F)cc2)Oc2ccc(NC(=O)C3CC3)cc2C1=O	14*	1	-2	0	14*	1
O=C(N/N=C/c1cccnc1)c1cc(O)c(O)c(O)c1	62*	3	-6	4	74*	21*
COC(=O)c1cc(-c2ccc(Oc3ccccc3)cc2)c(=O)n2c1CCC2	.	6	.	.	.	.
Cc1[nH][nH]c(=O)c1C(c1ccc(-c2cccc(Cl)c2)o1)c1c(C)[nH][nH]c1=O	7.9*	.	.	1	8.5*	4
Cc1ccc(NC2=C(N3CCOCC3)C(=O)c3ccccc3C2=O)cc1	12*	5	-1	3	-5	1
COc1ccccc1C(=O)NC(=O)COC(=O)c1ccc(Br)o1	-1	-8	0	1	.	.
CC(=O)N1CCN(c2nnc(-c3ccccc3)c3ccccc23)CC1	-3	3	0	0	.	.
Cc1ccccc1OCCNCC(C)O (configuration not stated)	9.0*	7	-1	-2	-1	0
CCOc1ccc(CCNC(=O)CN2C(=O)c3cccnc3Oc3ccc(Cl)cc32)cc1	26*	-3	0	0	24*	-2	GFP quench DR=>68
Cc1ccc(-c2nnc(N3CCN(C(=O)c4ccco4)CC3)c3ccccc23)cc1	13*	1	0	0	7.9*	1
Cc1ccc(C(=O)N2CCCC(CCC(=O)N3CCN(c4ccccn4)CC3)C2)cc1C (configuration not stated)	9.4*	1	-2	0	4	-2
Cc1sc2ncnc(N3CCC(C(=O)Nc4ccc(Cl)cc4Cl)CC3)c2c1C	-4	6	2	0	.	.
COc1cc(C(=O)Nc2cccc(-c3nc4ncccc4o3)c2C)cc(OC)c1OC	-5	3	2	-1	.	.

Compound activity (PubChem BioAssay)
